The text below walks through data of article PMC9868104 (Cell chemical biology, 2022).

One series deals with secreted IFN-β. Put plainly: Interferon-β ELISA, CT-26 cells. It counts as cell-based, mouse. As to conditions: 300 nM, 16 h. The method, boiled down:
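CT-26 cells were grown in RPMI-1640 + 10% FBS in 6-well plates. After 24 h, medium was replaced and cells were treated for 16 h with 300 nM test compound, with or without the covalent STING inhibitor H-151 (500 nM). Harvested medium was assayed for IFN-β with a mouse IFN-β ELISA kit. Statistics: one-way ANOVA.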

The target of series [1] is T1, PARP1 (Homo sapiens, UniProt P09874). As to conditions: in words; cited from earlier work.
Series [2] has as its system other PARP family members. Put plainly: PASTA family-wide PARP inhibitor screening, other PARP family members. It counts as biochemical.
The next series concerns STAT1 and pSTAT1. Put plainly: STAT1 and pSTAT1. It is filed as cell-based, mouse. As to conditions: CT-26 cells. The gist of the method: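 CT-26 cells at 75% confluency were treated with test compound at 0.01–1 μM for 16 h (dose-response) or at 0.3 μM over 0–24 h (time course); DMXAA (10 μg/ml, 1 h) served as positive control. Lysis buffer contained protease and phosphatase inhibitors plus 30 μM pan-PARP inhibitor. Bradford-normalized lysates were run on SDS-PAGE and nitrocellulose, probed for STAT1 and phospho-STAT1 Tyr701, detected by HRP chemiluminescence, and bands quantified densitometrically.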

In another series the test system is PARP7 protein levels. Put plainly: Endogenous PARP7 protein levels in CT-26 cells. It is filed as cell-based, mouse.
For the next series, the target named is T2, PARP12 (Homo sapiens, UniProt Q9H0J9).
T2 sequence (Q9H0J9 484-698 limits assumed): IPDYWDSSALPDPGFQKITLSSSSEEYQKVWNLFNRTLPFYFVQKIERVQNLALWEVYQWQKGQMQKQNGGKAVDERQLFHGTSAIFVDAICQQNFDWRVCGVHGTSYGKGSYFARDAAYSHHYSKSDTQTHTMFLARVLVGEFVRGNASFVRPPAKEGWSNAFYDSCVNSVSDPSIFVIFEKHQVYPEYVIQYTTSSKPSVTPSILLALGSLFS
As to conditions: in words; cited from earlier work.

Series [3] concerns ISRE luciferase reporter (type I interferon). Put plainly: ISRE luciferase assay in ISRE-Luc CT-26 cells. The conditions noted are these: 18 h, saturating doses. It is filed as cell-based, mouse. The gist of the method:
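ISRE-Luc CT-26 cells were made by lentiviral ISRE-luciferase transduction with 8 μg/mL polybrene and kept under 20 μg/mL puromycin. 1.0 × 10^4 ISRE-Luc or WT CT-26 cells were grown overnight. Test compound was serially diluted in DMSO, then in medium, and added for 18 h. Lysates were read by ONE-Glo luminescence (2 s integration), with the WT CT-26 signal subtracted as background. Curves were four-parameter fits.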

The next series deals with T3, PARP7 (Homo sapiens, UniProt Q7Z3E1).
T3 sequence (Q7Z3E1 1-657): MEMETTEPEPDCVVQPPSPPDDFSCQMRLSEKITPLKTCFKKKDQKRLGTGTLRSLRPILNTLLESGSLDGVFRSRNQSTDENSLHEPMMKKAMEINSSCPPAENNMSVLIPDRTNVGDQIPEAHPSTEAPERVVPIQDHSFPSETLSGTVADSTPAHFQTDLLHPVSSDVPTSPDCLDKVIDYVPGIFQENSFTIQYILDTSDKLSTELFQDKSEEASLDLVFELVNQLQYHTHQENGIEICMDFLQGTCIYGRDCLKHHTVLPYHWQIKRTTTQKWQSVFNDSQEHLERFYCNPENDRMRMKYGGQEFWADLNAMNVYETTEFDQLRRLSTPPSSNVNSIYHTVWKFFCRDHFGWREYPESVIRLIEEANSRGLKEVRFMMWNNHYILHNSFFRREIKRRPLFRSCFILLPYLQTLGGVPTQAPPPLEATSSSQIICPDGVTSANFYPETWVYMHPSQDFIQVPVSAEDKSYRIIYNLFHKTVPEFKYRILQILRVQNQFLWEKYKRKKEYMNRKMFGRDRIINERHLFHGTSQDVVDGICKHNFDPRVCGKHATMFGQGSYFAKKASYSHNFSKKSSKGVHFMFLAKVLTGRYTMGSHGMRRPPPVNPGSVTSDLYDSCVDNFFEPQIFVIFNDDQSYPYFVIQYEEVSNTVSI
Put plainly: PASTA biochemical PARP screening assay, PARP7. The conditions noted are these: in words.

For series [4], the target named is T1, PARP1. Put plainly: PASTA biochemical PARP screening assay, PARP1. The conditions noted are these: in words.
The next series addresses PARP2 (Homo sapiens, UniProt Q9UGN5). Put plainly: PASTA biochemical PARP screening assay, PARP2. As to conditions: in words.
For series [5], the system named is CYP1A1 mRNA (AHR target gene). Put plainly: CYP1A1 mRNA levels in MEFs. It counts as cell-based, mouse. The conditions noted are these: PARP7−/− MEFs, 1 nM TCDD.
The test system of series [6] is STING signaling (STING, pTBK1, pIRF3). Put plainly: STING, pTBK1 and pIRF3 western blot in CT-26 cells. It counts as cell-based, mouse. The gist of the method:
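Lysates were made in HEPES/Triton buffer with TCEP, protease and phosphatase inhibitors and 30 μM pan-PARP inhibitor, normalized by Bradford, and run on SDS-PAGE and nitrocellulose. Blots were probed overnight at 4°C for STING, phospho-TBK1 Ser172 and phospho-IRF3 Ser396 (1:1000 for both phospho antibodies), with tubulin as loading control, and read by HRP chemiluminescence.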
A general note: A western blot detects proteins with antibodies after separation by electrophoresis.

Where [7] appears, read: increasing concentrations, 16 h.

Usually IC50 stands for the point on the concentration scale where inhibition reaches its midpoint.

T1 sequence (P09874 whole entry): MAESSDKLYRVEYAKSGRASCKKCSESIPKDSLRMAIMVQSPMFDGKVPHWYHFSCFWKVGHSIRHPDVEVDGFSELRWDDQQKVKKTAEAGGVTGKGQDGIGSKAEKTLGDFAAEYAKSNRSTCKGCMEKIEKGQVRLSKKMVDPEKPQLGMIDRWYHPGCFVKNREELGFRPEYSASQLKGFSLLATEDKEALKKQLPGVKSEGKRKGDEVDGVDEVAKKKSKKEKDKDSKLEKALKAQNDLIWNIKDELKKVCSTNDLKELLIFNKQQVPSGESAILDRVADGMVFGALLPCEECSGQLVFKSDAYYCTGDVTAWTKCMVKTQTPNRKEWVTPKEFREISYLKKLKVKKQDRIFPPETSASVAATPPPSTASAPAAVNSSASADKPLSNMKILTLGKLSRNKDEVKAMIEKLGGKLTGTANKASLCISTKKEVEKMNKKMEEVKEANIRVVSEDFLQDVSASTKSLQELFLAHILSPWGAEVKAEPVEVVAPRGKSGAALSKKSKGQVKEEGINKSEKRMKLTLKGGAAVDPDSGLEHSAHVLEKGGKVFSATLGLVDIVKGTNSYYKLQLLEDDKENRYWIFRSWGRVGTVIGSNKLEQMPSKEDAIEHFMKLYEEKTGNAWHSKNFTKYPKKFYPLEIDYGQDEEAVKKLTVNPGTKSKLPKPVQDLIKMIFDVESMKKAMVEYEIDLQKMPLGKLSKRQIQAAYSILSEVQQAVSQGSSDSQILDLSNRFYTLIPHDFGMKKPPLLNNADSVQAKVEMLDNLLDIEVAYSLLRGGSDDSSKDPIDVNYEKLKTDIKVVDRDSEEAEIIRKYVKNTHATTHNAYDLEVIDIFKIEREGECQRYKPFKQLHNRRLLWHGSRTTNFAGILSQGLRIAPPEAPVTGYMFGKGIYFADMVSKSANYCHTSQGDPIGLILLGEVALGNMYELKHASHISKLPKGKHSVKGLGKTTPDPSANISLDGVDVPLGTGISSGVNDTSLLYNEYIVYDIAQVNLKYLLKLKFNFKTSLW
Chain of PARP2 (Q9UGN5 whole entry): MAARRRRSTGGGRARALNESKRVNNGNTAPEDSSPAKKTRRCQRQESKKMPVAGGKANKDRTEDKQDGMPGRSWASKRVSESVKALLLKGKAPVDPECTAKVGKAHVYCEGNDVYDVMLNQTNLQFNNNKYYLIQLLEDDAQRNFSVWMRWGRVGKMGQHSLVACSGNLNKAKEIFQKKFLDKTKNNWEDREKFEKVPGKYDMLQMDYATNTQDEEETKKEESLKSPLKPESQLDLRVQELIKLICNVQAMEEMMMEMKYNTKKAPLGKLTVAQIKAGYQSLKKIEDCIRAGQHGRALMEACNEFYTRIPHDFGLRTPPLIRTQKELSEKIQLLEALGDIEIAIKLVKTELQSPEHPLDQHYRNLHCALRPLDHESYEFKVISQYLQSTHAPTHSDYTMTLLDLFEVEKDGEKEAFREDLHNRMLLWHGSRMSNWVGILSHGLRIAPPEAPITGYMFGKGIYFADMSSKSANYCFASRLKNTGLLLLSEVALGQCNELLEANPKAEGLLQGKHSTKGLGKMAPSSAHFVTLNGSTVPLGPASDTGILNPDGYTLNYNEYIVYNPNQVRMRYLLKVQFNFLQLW

Take `C[C@@H](COCCC(=O)N1CCN(c2ncc(C(F)(F)F)cn2)CC1)Nc1cn[nH]c(=O)c1C(F)(F)F` [RBN-2397]: the “levels of secreted IFN-β” value in the series with secreted IFN-β is recorded as “to a greater extent than KMR-206”. Besides, at PARP1 [1], the “inhibition of PARP1, previous study” value is reported as “double digit nanomolar inhibition”. Besides, the IC50 in series [2] (read-out: IC50 most other PARP family members (does not inhibit up to)) is greater than 3000 nM. In the series with STAT1 and pSTAT1 (300 nM), the “time of noticeable increase in STAT1” value is recorded as 16 h and the “time of noticeable increase in pSTAT1” value is 4 h. Further, the “STAT1 and pSTAT1 levels” value in the series on STAT1 and pSTAT1 (setting [7]) is given as “dose-dependently increased”. The “time of maximal PARP7 protein levels after addition” value in the series on PARP7 protein levels (0.3 μM time-course) is on record as ~ 16 h. In the series with PARP7 protein levels (setting [7]), the “endogenous PARP7 levels” value is listed as “dramatically increased”. Further, in the series with PARP7 protein levels (saturating doses), the “increase in PARP7 protein abundance compared to KMR-206” value stood at 2 fold. The “inhibition of PARP12, previous study” value at PARP12 is given as “double digit nanomolar inhibition”. Also, in [3], the “magnitude of ISRE luciferase response compared to KMR-206” value is listed as ~ 2 fold.
Turning to `N#Cc1ccc(N2CCN(C(=O)c3cc(Cc4n[nH]c(=O)c5ccccc45)ccc3F)CC2)nc1` [Phthal01], the “potency against PARP7” value at PARP7 is reported as “double-digit nanomolar”. The “fold more potent against PARP7 compared to all other PARP family members” value in [2] (other than PARP1 and PARP2) is reported as “at least 12 fold”. In addition, the “potency against PARP1” value on PARP1 [4] is reported as “double-digit nanomolar”. The “potency against PARP2” value at PARP2 was “double-digit nanomolar”.
In the case of `Clc1cc2c(cc1Cl)Oc1cc(Cl)c(Cl)cc1O2` [TCDD, 2,3,7,8-tetrachlorodibenzo-p-dioxin], the “CYP1A1 mRNA levels, TCDD alone” value in series [5] is recorded as “robust induction of CYP1A1”.
Take `Cc1ccc2c(=O)c3cccc(CC(=O)O)c3oc2c1C` [DMXAA, 5,6-Dimethylxanthenone-4-acetic Acid]: in series [6], the STING levels result was “substantially decreased”, the pIRF3 result is “robustly induced” and the pTBK1 entry is on record as “robustly induced”.
